Measurements of several laboratories.
Organism: Severe acute respiratory syndrome coronavirus 2

Structure (SMILES)	assay	test system	setting	measurement	value
O=C(O)c1c(Nc2cccc(F)c2)[nH]c2cc(Cl)ccc2c1=O	viral entry, inhibitor	NCI-H1299	pseudovirus	EC50	690 nM
OC(CNCC(O)C1CCc2cc(F)ccc2O1)C1CCc2cc(F)ccc2O1 (stereo not shown)	viral replication, inhibitor	Huh-7		IC50	> 2000 nM
CCN(CC)CCCC(C)Nc1ccnc2cc(Cl)ccc12 (stereo not shown)	viral replication, inhibitor	A549-ACE2		IC50	912 nM
Cc1cc(C)c(N(C)CC(=O)Nc2nc(-c3ccccn3)c[nH]2)c(C)c1	viral replication, inhibitor	Vero C1008	1 µM	inhibition	50.7%
CC(C)=CCc1c(O)ccc(C(=O)/C=C/c2ccc(O)cc2)c1O	cytopathic effect	Vero C1008	100 µM	inhibition	90%
CCC(CC)COC(=O)[C@H](C)N[P@](=O)(OC[C@H]1O[C@@](C#N)(c2ccc3c(N)ncnn23)[C@H](O)[C@@H]1O)Oc1ccccc1	viral replication	Vero	10 nM	inhibition	53.8%
Fc1ccc(C(OCCN2CCN(CCCc3ccccc3)CC2)c2ccc(F)cc2)cc1	viral replication, inhibitor	A549-ACE2		IC50	6030 nM
Cn1c(C(=O)Nc2ccc3c(c2)OCCO3)cc2c(=O)n3ccccc3nc21	viral replication	Vero	0.1 µM	inhibition	37.7%
CN(C)CCC=C1c2ccccc2CCc2ccccc21	viral replication	Vero C1008		IC50	2820 nM
C=C[C@@](C)(/C=C/c1ccc(O)cc1)CCC=C(C)C	cytopathic effect	Vero C1008	25 µM	inhibition	0%
Cc1cccc(C)c1OCC(=O)N[C@@H](Cc1ccccc1)[C@@H](O)C[C@H](Cc1ccccc1)NC(=O)[C@H](C(C)C)N1CCCNC1=O	viral replication, inhibitor	Vero C1008		EC50	< 100000 nM
CCC(CC)COC(=O)[C@H](C)N[P@](=O)(OC[C@H]1O[C@@](C#N)(c2ccc3c(N)ncnn23)[C@H](O)[C@@H]1O)Oc1ccccc1	viral replication, inhibitor, qPCR	Vero C1008		EC50	1130 nM
CCC(CC)COC(=O)[C@H](C)N[P@](=O)(OC[C@H]1O[C@@](C#N)(c2ccc3c(N)ncnn23)[C@H](O)[C@@H]1O)Oc1ccccc1	viral replication, inhibitor	Huh-7		IC50	6 nM
CCCCCN(C(=O)NC)c1ccc2nc(CCCC)n(Cc3ccc(NC(=O)c4c(Cl)ccc(Cl)c4C(=O)O)cc3)c2c1	viral replication, inhibitor	Vero C1008	1 µM	inhibition	44.5%
CCCCCCCCCCCCCCCCOCCCOP(=O)(O)OC[C@H]1O[C@@](C#N)(c2ccc3c(N)ncnn23)[C@H](O)[C@@H]1O	viral replication, inhibitor, qPCR	Vero C1008	48 h	EC90	730 nM
CC(C)/N=c1\cc2n(-c3ccc(Cl)cc3)c3ccccc3nc-2cc1Nc1ccc(Cl)cc1	viral replication, inhibitor	Huh-7		IC50	85 nM
O=C(Nc1ccccc1F)c1cc2c(=O)n3ccccc3nc2n1Cc1ccccc1	viral replication	Vero	10 nM	inhibition	50.8%
N#C[C@@]1(c2ccc3c(N)ncnn23)O[C@H](CO)[C@@H](O)[C@H]1O	viral replication, inhibitor, qPCR	Vero C1008		EC50	380 nM
CCC(C)(C)C(=O)O[C@H]1C[C@@H](C)C=C2C=C[C@H](C)[C@H](CC[C@@H]3C[C@@H](O)CC(=O)O3)[C@H]21	viral replication, inhibitor	Huh-7		IC50	> 2000 nM
OCCOCCN1CCN(C(c2ccccc2)c2ccc(Cl)cc2)CC1 (stereo not shown)	viral replication, inhibitor	A549-ACE2		IC50	3630 nM

Structure (SMILES)	assay	test system	setting	measurement	value
CC(/C=C/C=C(\C)c1cc(C(C)(C)C)cc(C(C)(C)C)c1)=C\C(=O)O	viral replication, inhibitor	Vero C1008	1 µM	inhibition	61.6%
COc1ccc(C[C@@H]2c3cc(Oc4cc(C[C@@H]5c6cc(O)c(OC)cc6CCN5C)ccc4O)c(OC)cc3CCN2C)cc1	cytopathic effect, inhibitor	Vero C1008	50 µM	inhibition	66.7%
CN[C@@H](C)C(=O)N[C@H](C(=O)N1CCC[C@H]1C(=O)Nc1sc(-c2ncco2)nc1-c1ccccc1)C1CCCCC1	viral replication, inhibitor	Vero C1008	1 µM	inhibition	42.2%
O=C(O[C@@H]1Cc2c(O)cc(O)cc2O[C@@H]1c1cc(O)c(O)c(O)c1)c1cc(O)c(O)c(O)c1	cytopathic effect	Vero C1008	1.562 µM	inhibition	0%
Cc1cc(NC(=O)c2cc3c(=O)n4cccc(C)c4nc3n2C)ccc1Br	viral replication	Vero	10 µM	inhibition	91.9%
CCN(C(C)=O)c1cccc(-c2ccnc3c(C#N)cnn23)c1	viral replication, inhibitor	Vero C1008	1 µM	inhibition	42.1%
CN(C)CCCN1c2ccccc2Sc2ccc(Cl)cc21	viral replication	Vero C1008		IC50	282 nM
Cn1c(C(=O)Nc2ccc(Cl)cc2)cc2c(=O)n3ccccc3nc21	viral replication	Vero	10 µM	inhibition	91.8%
CC1=NN(c2ccccc2)C(=O)C1	viral replication, inhibitor	Huh-7		IC50	> 2000 nM
O=C(/C=C/c1ccc(O)c(O)c1/C=C/c1ccc(O)c(O)c1)O[C@H](Cc1ccc(O)c(O)c1)C(=O)O	cytopathic effect, inhibitor	Vero C1008	1.562 µM	inhibition	0%
[2H]C([2H])(c1cc(F)c(F)cc1F)n1c(=O)n(Cc2ncn(C)n2)c(=O)[nH]/c1=N\c1cc2cn(C)nc2cc1Cl	viral replication, inhibitor, qPCR		48 h	EC50	24 nM
CCCN(CCC)CCc1ccc(OC)c(OCCc2ccccc2)c1	viral replication, inhibitor	A549-ACE2		IC50	1410 nM
CCCCCCCCCCCCCCCCCCOC[C@H](COP(=O)(O)OC[C@H]1O[C@@](C#N)(c2ccc3c(N)ncnn23)[C@H](O)[C@@H]1O)OCc1ccccc1	viral replication, inhibitor, qPCR	Vero C1008	48 h	EC90	160 nM
CN(Cc1cc(Br)cc(Br)c1N)C1CCCCC1	viral replication	Vero C1008		IC50	2820 nM
O=C(NC1CCN(CCCCC2(C(=O)NCC(F)(F)F)c3ccccc3-c3ccccc32)CC1)c1ccccc1-c1ccc(C(F)(F)F)cc1	viral replication, inhibitor	Huh-7		IC50	765 nM
CN1CCN(C2=Nc3ccccc3Oc3ccc(Cl)cc32)CC1	viral replication, inhibitor	Vero C1008		IC50	11500 nM
CCCCCCCCCCCCCCCCCCOCCOP(=O)(O)OC[C@H]1O[C@@](C#N)(c2ccc3c(N)ncnn23)[C@H](O)[C@@H]1O	viral replication, inhibitor, qPCR	Vero C1008		EC50	300 nM
[2H]C([2H])([2H])n1cc2cc(/N=c3\[nH]c(=O)n(Cc4ncn(C)n4)c(=O)n3Cc3cc(F)c(F)cc3F)c(Cl)cc2n1	viral replication, inhibitor, qPCR		48 h	EC50	18 nM
CN[C@@H](C)C(=O)N[C@H]1CN(C(=O)CC(C)C)CC[C@H]2CC[C@@H](C(=O)NC(c3ccccc3)c3ccccc3)N2C1=O	viral replication, inhibitor	Vero C1008	1 µM	inhibition	54%
CCc1ccc(NC(=O)c2cc3c(=O)n4ccccc4nc3n2C)cc1	viral replication	Vero	1 nM	inhibition	4.08%
